From publication PMC7396963 (Journal of pharmaceutical and biomedical analysis, 2018)
pIC50: −log10 of the molar value. Where two headings read alike, the source gives them in different places.

Experiments:
[1] = Glucuronidation kinetics of NBIF in RLM; format: in vitro ADME, rats; conditions: glucuronide formation from NBIF, UDPGA-supplemented RLM
In short: (§1)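 Incubation in 50 mM Tris-HCl (pH 7.4) with 4.0 mM MgCl2, 22 μg/mL alamethicin, 4.4 mM saccharolactone and 3.5 mM UDPGA. Enzyme source is recombinant UGT or pooled liver or intestinal microsomes, as the line states. Test compound 0.16–80 μM, 1 h. Ice-cold acetonitrile stop, centrifugation, UHPLC/Q-TOF-MS semi-quantification of glucuronides. Minus-UDPGA control. Triplicate. Michaelis-Menten or substrate-inhibition model chosen by Eadie-Hofstee plot; CLint = Vmax/Km.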

[2] = Glucuronidation kinetics of NBIF in MLM; format: in vitro ADME, mice; conditions: glucuronide formation from NBIF, UDPGA-supplemented MLM
In short: as §1

[3] = molecular target: T1, UGT1A1 (Homo sapiens, UniProt P22309); assay: Glucuronidation kinetics of NBIF by recombinant UGT1A1; format: in vitro ADME; conditions: glucuronide formation from NBIF
T1 sequence (P22309 26-533): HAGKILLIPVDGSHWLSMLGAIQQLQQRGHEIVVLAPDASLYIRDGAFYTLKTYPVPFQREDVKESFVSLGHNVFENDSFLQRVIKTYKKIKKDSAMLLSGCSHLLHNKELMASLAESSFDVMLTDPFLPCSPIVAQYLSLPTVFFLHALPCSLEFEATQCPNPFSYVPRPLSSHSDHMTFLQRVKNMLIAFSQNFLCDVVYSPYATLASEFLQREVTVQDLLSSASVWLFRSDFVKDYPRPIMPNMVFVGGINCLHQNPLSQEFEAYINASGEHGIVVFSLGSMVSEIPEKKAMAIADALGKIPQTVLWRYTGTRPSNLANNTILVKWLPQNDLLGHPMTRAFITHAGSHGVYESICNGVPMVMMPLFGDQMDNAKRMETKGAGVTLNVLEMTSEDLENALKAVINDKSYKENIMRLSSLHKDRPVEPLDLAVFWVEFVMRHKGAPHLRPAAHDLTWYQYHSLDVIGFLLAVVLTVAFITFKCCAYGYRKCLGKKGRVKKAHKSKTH
In short: as §1

[4] = molecular target: T2, UGT1A9 (Homo sapiens, UniProt O60656); assay: Glucuronidation kinetics of NBIF by recombinant UGT1A9; format: in vitro ADME; conditions: for Vmax: glucuronide formation from NBIF, recombinant UGT1A9
T2 sequence (O60656 26-530): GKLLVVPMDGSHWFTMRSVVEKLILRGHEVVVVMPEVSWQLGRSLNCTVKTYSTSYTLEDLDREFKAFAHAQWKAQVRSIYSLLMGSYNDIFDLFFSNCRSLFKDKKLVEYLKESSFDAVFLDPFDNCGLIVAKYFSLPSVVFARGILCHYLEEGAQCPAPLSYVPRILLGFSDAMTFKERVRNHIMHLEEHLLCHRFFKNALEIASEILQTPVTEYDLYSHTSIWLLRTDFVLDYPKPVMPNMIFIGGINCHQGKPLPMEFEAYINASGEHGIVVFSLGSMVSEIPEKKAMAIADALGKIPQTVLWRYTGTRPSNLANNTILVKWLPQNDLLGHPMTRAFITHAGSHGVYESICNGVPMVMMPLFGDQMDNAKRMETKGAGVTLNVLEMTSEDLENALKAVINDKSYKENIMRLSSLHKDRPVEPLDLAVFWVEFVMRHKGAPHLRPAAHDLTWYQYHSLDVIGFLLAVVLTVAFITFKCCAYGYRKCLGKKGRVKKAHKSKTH
In short: as §1

[5] = molecular target: T3, UGT1A8 (Homo sapiens, UniProt Q9HAW9); assay: Glucuronidation kinetics of NBIF by recombinant UGT1A8; format: in vitro ADME; conditions: glucuronide formation from NBIF
T3 sequence (Q9HAW9 26-530): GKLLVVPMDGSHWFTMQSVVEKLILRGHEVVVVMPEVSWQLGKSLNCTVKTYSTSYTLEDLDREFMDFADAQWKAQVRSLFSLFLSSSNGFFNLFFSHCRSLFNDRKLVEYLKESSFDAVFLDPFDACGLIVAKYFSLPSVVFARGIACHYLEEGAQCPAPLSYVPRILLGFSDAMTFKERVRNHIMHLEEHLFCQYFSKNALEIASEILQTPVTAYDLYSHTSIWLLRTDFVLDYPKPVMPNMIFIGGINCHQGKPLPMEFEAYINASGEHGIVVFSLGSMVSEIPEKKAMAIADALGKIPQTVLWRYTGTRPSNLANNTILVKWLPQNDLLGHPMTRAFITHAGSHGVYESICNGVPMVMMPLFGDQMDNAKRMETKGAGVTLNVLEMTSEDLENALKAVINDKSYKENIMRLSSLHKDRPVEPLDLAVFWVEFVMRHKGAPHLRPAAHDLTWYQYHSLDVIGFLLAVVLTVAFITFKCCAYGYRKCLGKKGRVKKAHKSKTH
In short: as §1

[6] = Glucuronidation kinetics of NBIF in HLM; format: in vitro ADME, human
In short: as §1

[7] = Glucuronidation kinetics of NBIF in MkLM; format: in vitro ADME, monkeys; conditions: glucuronide formation from NBIF, UDPGA-supplemented MkLM
In short: as §1

[8] = Glucuronidation kinetics of NBIF in RaLM; format: in vitro ADME, rabbits; conditions: glucuronide formation from NBIF, UDPGA-supplemented RaLM
In short: as §1

[9] = Glucuronidation kinetics of NBIF in DLM; format: in vitro ADME, dogs; conditions: glucuronide formation from NBIF, UDPGA-supplemented DLM
In short: as §1

[10] = Glucuronidation kinetics of NBIF in HIM; format: in vitro ADME, human; conditions: glucuronide formation from NBIF, UDPGA-supplemented HIM
In short: as §1

[11] = molecular target: T4, UGT1A7 (Homo sapiens, UniProt Q9HAW7); assay: Glucuronidation kinetics of NBIF by recombinant UGT1A7; format: in vitro ADME; conditions: glucuronide formation from NBIF
T4 sequence (Q9HAW7 26-530): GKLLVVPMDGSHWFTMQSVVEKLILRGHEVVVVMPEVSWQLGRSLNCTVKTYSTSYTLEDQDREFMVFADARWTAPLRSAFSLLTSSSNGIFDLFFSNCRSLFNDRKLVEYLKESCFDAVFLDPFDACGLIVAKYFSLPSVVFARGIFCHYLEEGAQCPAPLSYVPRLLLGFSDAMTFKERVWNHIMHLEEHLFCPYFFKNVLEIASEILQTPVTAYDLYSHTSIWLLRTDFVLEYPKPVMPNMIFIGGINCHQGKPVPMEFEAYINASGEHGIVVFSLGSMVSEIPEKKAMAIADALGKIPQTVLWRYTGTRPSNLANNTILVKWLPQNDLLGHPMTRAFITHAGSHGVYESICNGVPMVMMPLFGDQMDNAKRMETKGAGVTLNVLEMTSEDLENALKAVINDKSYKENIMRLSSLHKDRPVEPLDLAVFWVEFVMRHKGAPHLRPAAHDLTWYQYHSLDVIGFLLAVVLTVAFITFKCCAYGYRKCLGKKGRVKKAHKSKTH
In short: as §1

[12] = molecular target: human monoamine oxidase-B; conditions: cited from earlier work
[13] = test system: UDP-glucuronosyltransferase 1A1 (UGT1A1); conditions: inhibitory effect on UGT1A1; cited from earlier work
[14] = inhibitory effect on HLM; cited from earlier work
[15] = molecular target: α-glucosidase; conditions: α-glucosidase inhibitory activities; cited from earlier work
[16] = Species difference analysis of NBIF metabolism; format: in vitro ADME; conditions: CLint, HLM versus animal liver microsomes
In short: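 CLint values (Vmax/Km from model fits) for oxidation and glucuronidation come from pooled human liver microsomes and from monkey, rat, mouse, dog and rabbit liver microsomes. Each was incubated with test compound at 0.16–80 μM, using NADPH-supplemented oxidation or UDPGA/alamethicin glucuronidation conditions. Metabolites were measured by UHPLC/Q-TOF-MS in triplicate.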

[17] = molecular target: human carboxylesterase 2; conditions: cited from earlier work
[18] = molecular target: human monoamine oxidase-A; conditions: cited from earlier work
[19] = test system: platelet aggregation; conditions: inhibition of platelet aggregation; cited from earlier work
[20] = glucuronidation; cited from earlier work
[21] = glucuronidation; cited from earlier work; remark: listed apart in the source
[22] = glucuronide formation from NBIF, UDPGA-supplemented HLM

CC(C)=CCc1cc(-c2coc3cc(O[C@@H]4O[C@H](C(=O)O)[C@@H](O)[C@H](O)[C@H]4O)ccc3c2=O)ccc1O [G1, NBIF-7-O-glucuronide]
Ki [1]: 24.73 ± 4.75 µM
Vmax [1]: 2490.0 ± 249.5 pmol/min/mg
Ki [2]: 38.19 ± 10.18 µM
Vmax [2]: 3589.0 ± 432.9 pmol/min/mg
Ki [3]: 291.1 ± 100.1 µM
Vmax [3]: 912.4 ± 49.36 pmol/min/mg
Vmax [4]: 70.01 ± 1.37 pmol/min/mg
Vmax [5]: 419.1 ± 18.69 pmol/min/mg
Ki [6, 22]: 48.45 ± 13.86 µM
Vmax [6, 22]: 1788.0 ± 203.6 pmol/min/mg
Vmax [7]: 4129.0 ± 182.8 pmol/min/mg
Vmax [8]: 3006.0 ± 103.8 pmol/min/mg
Vmax [9]: 1807.0 ± 48.14 pmol/min/mg
Vmax [10]: 409.3 ± 18.9 pmol/min/mg
Ki [11]: 61.82 ± 13.5 µM
Vmax [11]: 11.93 ± 0.55 pmol/min/mg

CC(C)=CCc1cc(-c2coc3cc(O)ccc3c2=O)ccc1O[C@@H]1O[C@H](C(=O)O)[C@@H](O)[C@H](O)[C@H]1O [G2, NBIF-4′-O-glucuronide]
Ki [1]: 9.09 ± 1.82 µM
Vmax [1]: 826.6 ± 99.48 pmol/min/mg
Ki [2]: 31.68 ± 9.16 µM
Vmax [2]: 3878.0 ± 563.1 pmol/min/mg
Ki [3]: 401.2 ± 135.7 µM
Vmax [3]: 48.33 ± 1.59 pmol/min/mg
Vmax [4]: 805.9 ± 17.46 pmol/min/mg
Vmax [5]: 147.0 ± 6.84 pmol/min/mg
Vmax [6, 22]: 919.1 ± 20.23 pmol/min/mg
Vmax [7]: 7072.0 ± 228.4 pmol/min/mg
Vmax [8]: 3411.0 ± 155.5 pmol/min/mg
Vmax [9]: 3363.0 ± 85.47 pmol/min/mg
Ki [10]: 33.32 ± 7.95 µM
Vmax [10]: 8655.0 ± 1021.0 pmol/min/mg
Ki [11]: 154.5 ± 44.85 µM
Vmax [11]: 135.3 ± 4.36 pmol/min/mg

CC(C)=CCc1cc(-c2coc3cc(O)ccc3c2=O)ccc1O [NBIF, Neobavaisoflavone]
pIC50 [12]: 4.11
pIC50 [13]: 5.62
microsomal CLint ([4]; human, recombinant UGT1A9, pH 7.4): 1070 µL/min/mg
microsomal CLint ([6]; human, human liver microsomes (HLM) and HIM, pH 7.4): 60 to 949 µL/min/mg
pIC50 [14]: 5.65
pIC50 [15]: 4.56
species differences in glucuronidation [16]: approximately 2.3 fold
species differences in the phase I metabolism [16]: approximately 16.1 fold
pIC50 [17]: 5.19
pIC50 [18]: 4.18
pIC50 [19]: 5.60

COc1ccc(-c2oc3c(CC=C(C)C)c(O)cc(O)c3c(=O)c2O)cc1 [icaritin]
CLint values [20]: more than 270 μL/min/mg

COc1ccc(-c2oc3c(CCC(C)(C)O)c(O)cc(O)c3c(=O)c2O)cc1 [wushanicaritin]
CLint values [21]: > 160 µL/min/mg
